Experiment: Toxicity liver stage against HepG2, at 10uM
Format: cell-based
Design: test concentration 10 uM, cell line HepG2-A16-CD81EGFP
Conditions: human, HepG2-A16-CD81EGFP cells; read-out: INHIBITION
Method in brief: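 Uninfected HepG2-A16-CD81EGFP cells, 3 × 10^3 per well, 1536-well, plated on prespotted compound at 10 μM final, parasite-free screening media added to match infected plates; puromycin 10 μM positive, DMSO 0.5% negative; run in parallel with 48 h PbLuc assay at 37 °C, 5% CO2; viability by CellTiter-Glo luminescence, normalized to controls.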

SMILES | cytotoxicity at 10 µM
CC1c2ncc(CN3CCN(C)CC3)n2CCN1Cc1ccsc1 (stereo unspecified) | 6.58%
O=C(NCc1cn2c(n1)CN(Cc1ccccn1)CC2)C1CCC1 | 7.49%
Cc1cc(C(=O)N2CCn3nc(C(=O)NC4CC4)cc3C2)nc(C)n1 | 1.15%
CC(=O)NCC(=O)N(CCN1CCOCC1)Cc1ccco1 | -9.04%
OCCN(Cc1ccccc1)Cc1nc(-c2ccc3c(c2)OCO3)no1 | 4.74%
CN1C(=O)C2(CC(=O)Nc3c2cnn3C(C)(C)C)c2ccccc21 (stereo unspecified) | -4.5%
CNC(=O)CCCNCc1c(C)nn(C)c1N(C)C | -8.18%
CC(C)CN1CCc2[nH]cnc2C12CCN(C(=O)c1cccnc1)CC2 | 23.4%
COCCN(C(=O)c1c[nH]c2ncccc12)C1CCCC1 | -3.08%
Cc1noc(C)c1C(=O)N[C@@H]1CC[C@@H](Oc2ccccc2)[C@@H]1O | 0.395%
COCCN1CCN(C(C(=O)O)c2ccc(SC)cc2)CC1 (stereo unspecified) | 1.75%
Cc1noc(C(C)N2CCN(CC(=O)N3CCCC3)CC2)n1 (stereo unspecified) | 0.678%
Cc1ccc(CNC2CC3(CCN(CCO)CC3)c3ccccc32)s1 (stereo unspecified) | -108%
CC(C)C(=O)NCCCn1ncc2c(Cl)cccc21 | -21.6%
Cc1nc(C(=O)N2CCCC(c3nc(C(C)C)cs3)C2)c[nH]1 (stereo unspecified) | -41.7%
O=C1COC2(CCN(CC3CC3)CC2)CN1c1ccsc1 | -79.2%
O=C1CO[C@@H]2CN(S(=O)(=O)c3ccc(F)cc3)C[C@H]2N1 | 4.59%
CN(Cc1nnn(CC2CCC2)n1)C(=O)c1ccccc1 | -6.06%
Cc1cc(C)n(CC2CCCN2C(=O)c2nccc3ccccc23)n1 (stereo unspecified) | -7.49%
CNC(=O)[C@@H]1COC[C@H]2CN(C(=O)c3ccc(C)c(C)c3)C[C@H]21 | 11.6%
Cc1ccc(C)n1-c1c(C(=O)NCC(c2ccsc2)N(C)C)cnn1C (stereo unspecified) | 17.1%

SMILES | cytotoxicity at 10 µM
CCc1nc(CNc2ccc(-c3nc(C4CC4)no3)cn2)no1 | -6.14%
O=C1CN(C(=O)c2cccc(OCc3cscn3)c2)CCN1 | 1.9%
CCCn1cc(C(=O)NCCC(=O)NC2CCCCC2)c(C)n1 | -3.31%
CCn1cc2c(n1)CN(Cc1ccncc1)CC2COCC1CC1 (stereo unspecified) | 6.59%
O=C1CCC(C(=O)NCCOc2ccccc2-c2ccccc2)CN1 (stereo unspecified) | 5.47%
COCCNC(=O)c1ccnn1-c1ccc2ccccn12 | 8.28%
CN(CCC(=O)N1CCCC(Cc2cccnc2)C1)Cc1cccnc1 (stereo unspecified) | -9.41%
Cc1cc(C)c(S(=O)(=O)Nc2c(C)nc(N3CCCC3)nc2C)cc1C | 3.62%
CCCc1cc(CNC(=O)C2CCOc3ccccc3C2)on1 (stereo unspecified) | -3.8%
Cc1nc2oc(C(=O)N3CCOCC3)c(N)c2c2c1CCCC2 | -2.8%
CCN1CCC12CCN(C(=O)c1cc(C)on1)C2 (stereo unspecified) | 5.71%
COc1cccc(CN2CCC3(CC2)CCN(c2ncccn2)C3)c1 | -7.46%
Cc1nccc(CNC(=O)N2CCN(Cc3ccccc3)C[C@H]2C)n1 | -128%
CCc1nc(CN(C)C2CCN(Cc3cnc(C)cn3)C2)no1 (stereo unspecified) | 4.23%
CCC(O)CN1CCN(C(=O)c2cccc3c2OCC(=O)N3)CC1 (stereo unspecified) | -7.55%
Cn1cnnc1-c1cncc(NCc2ccccc2Br)c1 | 6.53%
CC(=O)N1CCCN(CCn2nc3ccccn3c2=O)CC1 | -137%
CC(C)N(C)C(=O)c1ccc(Cl)c(NC(=O)C2CCC2)c1 | -2.74%
CCc1cnc(N2CC[C@H]3[C@@H]2CCC(=O)N3c2cccnc2)nc1 | 10.4%
CC(C(=O)N1CCCC1)n1nc(-c2cccs2)cc(N)c1=O (stereo unspecified) | 6.66%
CCOc1ccccc1CCC(=O)Nc1c(C)nn(C)c1C | -3.91%

SMILES | cytotoxicity at 10 µM
CCCc1noc(C[S+]([O-])CC(=O)NCc2ccccc2)n1 (stereo unspecified) | -4.3%
CNCc1ccc([C@@H]2CN(C(C)=O)C[C@H]2C(N)=O)cc1 | 5.32%
Cc1ccc2[nH]c(CN(C)Cc3n[nH]c4c3CCC4)nc2c1 | 4.85%
C[C@H](O)CNc1cc(-c2ccncc2)ncn1 | -11.1%
O=C(c1ccoc1)N1CCCCC1c1nc[nH]n1 (stereo unspecified) | -7.03%
Cc1ccc(C(=O)N2CCOC(c3nc(-c4ncccn4)no3)C2)cc1 (stereo unspecified) | -19.9%
CC(C)Cn1c2c(ccc1=O)CC(NC(=O)c1ccsc1)CC2 (stereo unspecified) | -109%
c1ccc(OCCNC2CCCN(Cc3noc(C4CC4)n3)C2)cc1 (stereo unspecified) | -13.6%
CC(=O)Nc1ccc(CNCc2ccc(CS(C)(=O)=O)cc2)cc1 | 4.67%
Cc1cc(C)c(CNC(=O)N2CCCC2c2cccc(F)c2)c(=O)[nH]1 (stereo unspecified) | 5.22%
CC(=O)N1CCc2c(nc(N(C)C)nc2N(C)CCO)C1 | -2.48%
CN(Cc1ccncn1)c1nccc(CCC(F)(F)F)n1 | 11.2%
COc1cccc(CC(=O)N2CCCC(c3n[nH]c4nccnc34)C2)c1 (stereo unspecified) | 4.62%
O=S1(=O)c2cccnc2OC(Cc2ccccc2)CN1CC1CC1 (stereo unspecified) | -2.46%
N#CCCN(CC1CCCO1)C(=O)c1ccc(C#N)cc1 (stereo unspecified) | -2.45%
CC(C)Cc1nc(CS(=O)(=O)c2ccccc2)no1 | 9.52%
CCc1ncc(C(=O)N2CCCCC2Cn2cccn2)s1 (stereo unspecified) | -2.48%
CCOC(=O)c1cccc(N2CCCC3(CCC(=O)N(C4CC4)C3)C2)n1 (stereo unspecified) | -1.38%
CN(Cc1cnccn1)S(=O)(=O)N1CCCC1c1ccco1 (stereo unspecified) | -15.6%
CC(C)N1CCC2(CC1)CC(=O)N(Cc1cc(F)cc(F)c1)C2 | 9.03%
c1cnc(NCc2noc3c2CN(c2cnccn2)CC3)nc1 | 0.774%

SMILES | cytotoxicity at 10 µM
Cn1cc(CCC(=O)NC(c2ccc(F)cc2)C(F)(F)F)cn1 (stereo unspecified) | 1.68%
CN(Cc1cscn1)C(=O)C(c1ccccc1)N1CCSCC1 (stereo unspecified) | 9.26%
CC(C)(O)CCc1cccc(C(=O)NCCC2=CSC3=NCCCN23)c1 | 9.17%
c1cncc(OCCCNC2COc3ccccc3C2)c1 (stereo unspecified) | -7.84%
CS(=O)(=O)N1CCO[C@@H]2CN(C(=O)c3cccnc3)C[C@@H]2C1 | 7.64%
Cc1nc(NC2CCS(=O)(=O)CC2)cc(C2CCCNC2)n1 (stereo unspecified) | -11%
O=C(CC1=CCCCC1)N1CCC(Cn2cc(CCO)nn2)CC1 | 3.88%
CN(CC(=O)c1ccc2[nH]c(=O)[nH]c2c1)Cc1ccc2c(c1)OCO2 | 5.34%
O=C(NCCN1CCCCC1)c1ccn(-c2ccc(F)cc2)n1 | -8.05%
O=C(O)c1ccccc1-n1cc(CN2CCC(c3cc[nH]n3)C2)cn1 (stereo unspecified) | 1.1%
COc1ccc(NC(=O)CCn2nc(-c3cccs3)oc2=O)cc1OC | -9.37%
CN(C)C(=O)NC1COC2(CCN(Cc3ccco3)CC2)C1 (stereo unspecified) | -72.4%
Cc1ccc(Oc2c(F)cccc2OC[C@@H](N)CC(C)C)cc1 | -8.94%
Nc1cc(CCC2CN(Cc3ccc4cc[nH]c4c3)CCO2)ccn1 (stereo unspecified) | -10.6%
Cc1ccc(C(=O)N2CCN(C(=O)Cc3ccccn3)CC2)c(C)c1 | -4.74%
Nc1nc(CCNc2ncnc3c2CCN(C(=O)C2CC2)C3)cs1 | -6.68%
O=C(c1cccnc1SC/C=C/c1ccccc1)N1CCOCC(O)C1 (stereo unspecified) | -2.42%
COC(=O)c1cc(C(=O)N2CCC(C)CC2)n(-c2ccccc2)n1 | 0.103%

— ChEMBL document CHEMBL4513216, “Probing the Open Global Health Chemical Diversity Library for Multistage-Active Starting Points for Next-Generation Antimalarials” (ACS Infect Dis, 2020)
